# PMC3902791 (Molecular imaging and biology : MIB : the official …, 2012)
# Assay: Radio-HPLC analysis of radiolabeled metabolites in blood plasma and urine
# Assay type: in vivo, rhesus macaques
# Summary of the method: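 Plasma was ultrafiltered, then run on radio-HPLC (Supelcogel C-610H column, 20 mM phosphoric acid, 0.5 mL/min, UV plus radioactivity detection). Peaks were identified with cold fluorocitrate and fluoride standards, and fractions were taken from peak areas. Urine was collected by Foley catheter, which was clamped until after the second whole-body scan. It was collected at 120–150 min, gamma-counted and analysed by the same HPLC.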
smiles,measurement,setting,value
"O=C(O)C[18F] [^18F-FACE, ^18F-fluoroacetate]",^18F-fluorocitrate anabolite,3-h study,not detectable
same,fraction of total radioactivity in urine as ^18F-FACE,urine collected at 120–150 min,72.4%
same,fraction of total radioactivity in urine as ^18F-fluoride,urine collected at 120–150 min,27.6%
